# A selection: hits, their analogues and other compounds. The true share with any hit is near 3.5%.
# MrgX1 antagonist = human MrgX1 receptor antagonism, primary screen; Q96LB2; MRGX1-HEK293 calcium flux, Fluo-4, BAM8-22 antagonism; active compounds read low; B-score at 10 µM; hit rate 1.3% among 310,000; AID 588676;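 active means calcium-response B-score plate-corrected more than 3 library SD below zero, starting fluorescence within 5 deviations, no agonist response on first addition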;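 further: peak minus trough fluorescence over baseline after final BAM8-22 challenge near maximal dose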
# Target sequence (Q96LB2 whole entry, looked up): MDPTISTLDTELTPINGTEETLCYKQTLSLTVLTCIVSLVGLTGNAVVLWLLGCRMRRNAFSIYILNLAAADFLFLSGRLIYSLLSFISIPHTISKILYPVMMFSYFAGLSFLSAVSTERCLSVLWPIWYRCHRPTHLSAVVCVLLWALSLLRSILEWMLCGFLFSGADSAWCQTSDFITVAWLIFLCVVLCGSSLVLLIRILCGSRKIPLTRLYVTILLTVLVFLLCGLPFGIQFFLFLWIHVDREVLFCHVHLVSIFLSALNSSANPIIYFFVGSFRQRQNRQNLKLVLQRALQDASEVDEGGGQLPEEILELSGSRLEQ
# MrgX1 PAM = allosterically activates human MrgX1 receptor signaling; Q96LB2; MrgX1-HEK293, Fluo-4 calcium flux, FDSS; active compounds read high; B-score at 10 µM; hit rate 0.63% among 310,000; AID 588675;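 active means plate-corrected calcium response at least 3 library SD above typical, normal starting fluorescence, not activating the receptor alone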;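 further: compound read alongside a low EC10 to EC30 dose of BAM8-22 agonist; peak minus trough fluorescence over baseline measured at the second addition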
# MrgX1 ag = agonists of human MrgX1 receptor | hit rate 0.44% among 310,000 | B-score at 10 µM | MrgX1-HEK293 cells, Fluo-4 calcium fluorescence, agonist mode; active compounds read high | AID 588627;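 active means calcium response B-score plate-corrected fluorescence ratio at least 3 library SD, with starting fluorescence B-score inside 5 SD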
#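 Material: HEK293 cells stably expressing human MrgX1 receptor | Quantity: 15,000 cells per well | Times: Cells plated overnight, dye loaded 0.5 h 37 °C, 0.5 h room temperature | Measured by: Kinetic Fluo-4 NW fluorescence of intracellular calcium | Control set: Positive and negative controls per plate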
# RGS4 act = potentiators or activators of RGS4; HEK293 M3R/inducible RGS4, carbachol calcium flux Fluo4; active compounds read low; B-score at 10 µM; hit rate 0.92% among 310,000; AID 463111;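 active means B-score of the integrated calcium signal more than 4 SD below the library mean, with starting fluorescence not abnormally high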;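 further: negative B-score means reduced calcium response which marks RGS4 activation or potentiation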
#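 Assay system: Inducible-RGS4 HEK293 cells carrying M3 receptor | Schedule: Compound preincubation 20 min at room temperature before agonist | Signal: Kinetic calcium fluorescence imaging with Fluo4-AM dye, 2 µM | Read-out basis: B score from integrated fluorescence ratio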
# RGS4 inh = human RGS4 inhibition; B-score at 10 µM; HEK293 M3R/RGS4 inducible, Fluo-4 calcium flux; active compounds read high; triggered by carbachol at its EC20; P49798; hit rate 0.45% among 310,000;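 active means B-score, a plate-corrected calcium signal, over three deviations above library mean, with baseline fluorescence within five deviations of library mean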;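 further: RGS4 expression induced by doxycycline in cells with stable M3 receptor; B-score is computed from the integrated fluorescence ratio over baseline after carbachol; higher B-score means a larger calcium signal and so more RGS4 inhibition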
# Target sequence (P49798 whole entry, looked up): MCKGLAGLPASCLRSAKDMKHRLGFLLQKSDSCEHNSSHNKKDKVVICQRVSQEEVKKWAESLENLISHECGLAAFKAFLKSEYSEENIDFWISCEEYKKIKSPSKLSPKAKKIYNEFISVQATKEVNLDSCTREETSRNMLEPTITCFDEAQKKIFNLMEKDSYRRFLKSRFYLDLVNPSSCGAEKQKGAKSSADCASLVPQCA
# RGS4 inh valid = RGS4 inhibitor validation; shares compounds with RGS4 inh; HEK293 M3R/RGS4, carbachol calcium Fluo-4 fluorescence; carbachol added at its EC20; 0 = buffer wells, 100 = carbachol control; calcium response, % at 10 µM; hit rate 65% among 1,700;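 active means duplicate-averaged calcium response above the buffer-only control mean plus 5 SD of those controls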;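 further: integrated fluorescence ratio F max minus min over baseline F0; higher response in RGS4-induced cells means RGS4 inhibition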
# M3R Ca ctr = counter-screen for RGS4 inhibitors: effect in non-induced cells; activity (percent), % at 10 µM; AID 493000; hit rate 20% among 1,900; shares compounds with RGS4 inh; HEK293 M3R non-induced, carbachol calcium Fluo-4; submaximal (EC20) carbachol stimulus; buffer wells 0%, carbachol control wells 100%; call rule not given here;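 further: RGS4 induction absent so cells express M3R without RGS4; higher means more calcium signal and flags a non-specific hit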
# M3R basal Ca ctr = second RGS4 inhibitor counter-screen in uninduced cells lacking carbachol; shares compounds with RGS4 inh; HEK293 M3R/RGS4 non-induced, Fluo-4 calcium, no carbachol; normalised: buffer wells 0%, carbachol wells 100%; calcium response (agonist-mode artifact), % at 10 µM; hit rate 22% among 1,900; AID 493001;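 active means duplicate-averaged calcium rise in uninduced cells above buffer wells' mean plus 5 SD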
# Starred values were filed as active, the others as inactive; i = inactive; nt = no result given.
SMILES,MrgX1 antagonist,MrgX1 PAM,MrgX1 ag,RGS4 act,RGS4 inh,RGS4 inh valid,M3R Ca ctr,M3R basal Ca ctr
COc1ccc(N2CCN(CC(=O)Nc3cccc(S(=O)(=O)N4CCOCC4)c3)CC2)cc1,i,i,i,i,i,nt,nt,nt
O=C(Nc1cccc(Cl)c1)Nc1nnc(CC2=CCCCC2)s1,i,i,i,i,10.1*,5.5%*,i,i
COc1ccc(CCNC(=O)/C=C/c2ccc3ccccc3n2)cc1OC,i,i,i,i,13.1*,34.5%*,31.5%*,i
COC(=O)Nc1cccn(Cc2c(Cl)cccc2Cl)c1=O,i,i,i,i,8.42*,6.5%*,i,i
O=C1NN(c2ccccc2)C(=O)/C1=C\c1cccc(OC(=O)c2cccs2)c1,i,i,27.1*,i,20*,70.0%*,i,i
CCCC(=O)Nc1cccc(NC(=O)c2ccc3c(c2)OCCO3)c1,i,i,i,i,i,nt,i,i
C/C(=N\N=C(/N)SC1CC(=O)N(c2ccccc2)C1=O)c1cccs1 (stereo unspecified),i,i,i,i,i,nt,i,i
Cc1ccc(-c2csc(NC(=O)CSc3nc4ccccc4[nH]3)n2)cc1,nt,nt,nt,i,i,nt,i,i
C=CCOc1c(Br)cc(/C=N/NC(N)=O)cc1OC,i,i,i,i,i,nt,nt,nt
O=C(CSc1nnc(COc2ccc(Cl)cc2Cl)o1)Nc1ccccn1,i,i,i,i,i,nt,nt,nt
CCCC(NC(=O)COc1cc2c(c3oc(=O)cc(C)c13)CCC(C)(C)O2)C(=O)O (stereo unspecified),i,i,i,i,i,i,i,i
COc1ccc(CN(C)C(=O)Cc2ccc(OC)c(S(=O)(=O)N3CCOCC3)c2)cc1,i,i,i,i,i,nt,nt,nt
O=C(CSc1nc2c(cnn2-c2ccc(F)cc2)c(=O)[nH]1)N1CCCc2ccccc21,i,i,i,i,i,i,i,i
C=CCn1c(C)cc(C(=O)CSc2nc3ccccc3c(=O)[nH]2)c1C,i,i,i,nt,nt,nt,nt,nt
Cc1ccc(Cc2cc(-c3ccc(C)cc3)n[nH]c2=O)cc1,i,i,i,i,i,nt,i,i
O=c1cc(-c2ccc(O)c(O)c2)oc2cc(O)cc(O)c12,i,i,i,i,i,nt,nt,nt
COc1cnc(-c2ccccn2)nc1Oc1ccc(Cl)c2ccccc12,i,i,i,i,10.4*,16.5%*,i,i
O=C(Nc1cccc(N2C(=O)C=CC2=O)c1)c1cccs1,i,i,35*,i,21.2*,33.0%*,i,47.5%*
Cc1nnc(SCc2nc(N)nc(Nc3ccccc3)n2)s1,i,i,i,i,5.42*,13.5%*,i,i
COc1ccc2cc(-c3[nH]ncc3CN3CCCN(c4ccccc4)CC3)ccc2c1,i,i,i,i,5.55*,20.5%*,40.5%*,i
CN1C(=O)/C(=C/c2cccc([N+](=O)[O-])c2)C(=O)N1c1ccccc1,i,i,i,i,35.8*,43.5%*,37.0%*,i
Cc1[nH]nc2c1C(c1ccc(-c3ccccc3C#N)o1)C(C#N)=C(N)O2 (stereo unspecified),i,i,i,i,9.82*,23.5%*,i,8.5%*
CC(C)(C)c1nn(-c2ccccc2)c2nc(Cl)c(C=O)cc12,i,i,i,i,5.01*,13.0%*,30.0%*,i
Cc1cc(=O)oc2cc(OCC(=O)Nc3ccc4[nH]c(=O)[nH]c4c3)ccc12,i,i,i,i,i,nt,nt,nt
CC1CCCN(c2nc(N(C)c3ccccc3)nc(N)c2[N+](=O)[O-])C1 (stereo unspecified),i,i,i,i,i,nt,nt,nt
SMILES,MrgX1 antagonist,MrgX1 PAM,MrgX1 ag,RGS4 act,RGS4 inh,RGS4 inh valid,M3R Ca ctr,M3R basal Ca ctr
COc1ccc(/C=C/C(=O)NCCc2ccc(OC)c(OC)c2)cc1,i,i,i,i,i,nt,nt,nt
Cc1nc(N2C(=O)C(=O)/C(=C(/O)c3ccccc3)C2c2ccco2)sc1C (stereo unspecified),i,i,i,i,6.39*,8.5%*,i,i
NS(=O)(=O)c1cc(C(=O)NCC2CCCCC2)ccc1Cl,i,i,i,i,i,nt,nt,nt
CCOC(=O)[C@@H]1[C@H]2COc3ccc(Br)cc3[C@@H]2N2C(=O)N(c3ccc(Br)cc3)C(=O)[C@]12C,i,i,i,i,i,nt,nt,nt
NC(=O)CC(NC(=O)Cc1ccc(Br)cc1)c1ccc(NC2CCCC2)c([N+](=O)[O-])c1 (stereo unspecified),i,i,i,i,i,i,i,i
N#C/C(=C\c1cccs1)C(=O)c1ccccc1Cl,i,i,i,i,17.6*,56.0%*,i,8.5%*
CCOC(=O)/C(C#N)=C/c1cn(CCC(=O)O)nc1-c1ccc(F)cc1,i,i,i,i,i,nt,nt,nt
CCOC(=O)[C@@H]1[C@H]2COc3ccccc3[C@@H]2N2C(=O)N(c3cccc(Cl)c3)C(=O)[C@@]12C,i,i,i,i,i,i,i,i
Nc1n[nH]c(C2CC2)c1N=Nc1ccc(Cl)cc1,i,i,i,i,6.99*,6.5%*,i,i
Cc1cccc(/C=C/C(=O)c2ccc([N+](=O)[O-])o2)c1,i,i,i,i,6.97*,19.5%*,i,8.5%*
O=c1[nH]c2ccc(Br)cc2c(-c2ccccc2)c1CN1CCOCC1,i,i,i,i,7.52*,19.0%*,48.5%*,i
CCCCC1=CC2=C(c3ccco3)C(=O)C(C)(OC(=O)c3ccc(OC)cc3)C(=O)C2=CN1CCCOC(C)C (stereo unspecified),i,i,i,i,i,i,i,i
CCCCC1=CC2=C(c3ccco3)C(=O)C(C)(OC(=O)c3ccc(OC)cc3)C(=O)C2=CN1Cc1ccccc1 (stereo unspecified),-5.36*,i,i,i,i,i,i,i
CN(CCCC(=O)O)c1ccc(N=Nc2ccc([N+](=O)[O-])cc2)cc1,i,i,i,i,i,nt,nt,nt
Cc1ccccc1C1CC(c2ccccc2OC(F)F)Nc2ncnn21 (stereo unspecified),i,i,i,i,5.26*,11.0%*,i,i

# Screens: PubChem BioAssay, Johns Hopkins Ion Channel Center
